ChEMBL document CHEMBL3865784 (Eur J Med Chem, 2016)

Legend:
[1] = Cytotoxicity against NQO1-deficient human HL60 cells assessed as reduction in cell viability after 72 hrs by MTT assay; type: functional, cell-based; conditions: HL-60, 72 h
Summary of the method: (§1)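 Cancer lines from NCI, grown in RPMI 1640 with 10% FBS, 2 mM L-glutamine, penicillin/streptomycin, 37 °C, 5% CO2; seeded 0.1 × 10^6 cells/well (HL-60) or 0.7 × 10^5 cells/well (solid tumours). Compounds in DMSO, final 0.1% v/v; DMSO vehicle as negative control.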

[2] = Cytotoxicity against human HCT116 cells expressing NQO1 assessed as reduction in cell viability after 72 hrs by MTT assay; type: functional, cell-based; conditions: HCT-116, 72 h; summary of the method: as §1
[3] = Cytotoxicity against human PC3 cells overexpressing NQO1 assessed as reduction in cell viability after 72 hrs by MTT assay; type: functional, cell-based; conditions: PC-3, 72 h
[4] = Cytotoxicity against human SF295 cells overexpressing NQO1 assessed as reduction in cell viability after 72 hrs by MTT assay; type: functional, cell-based; conditions: SF-295, 72 h
[5] = Cytotoxicity against human MDA-MB-435 cells overexpressing NQO1 assessed as reduction in cell viability after 72 hrs by MTT assay; type: functional, cell-based; conditions: MDA-MB-435, 72 h; summary of the method: as §1
[6] = Cytotoxicity against human OVCAR8 cells overexpressing NQO1 assessed as reduction in cell viability after 72 hrs by MTT assay; type: functional, cell-based; conditions: OVCAR-8, 72 h; summary of the method: as §1
[7] = Cytotoxicity against NQO1-deficient human PBMC assessed as reduction in cell viability after 72 hrs by MTT assay; type: toxicity, cell-based; conditions: pbmc
[8] = Cytotoxicity against NQO1-deficient chinese hamster V79 cells assessed as reduction in cell viability after 72 hrs by MTT assay; type: toxicity, cell-based, Cricetulus griseus; conditions: v79
Mus musculus = species: Mus musculus; assay: Cytotoxicity against NQO1-deficient mouse L929 cells assessed as reduction in cell viability after 72 hrs by MTT assay; type: toxicity, cell-based; conditions: l929
HL-60 [9] = assay: Selectivity index, ratio of IC50 for NQO1-deficient human PBMC to IC50 for NQO1-deficient human HL60 cells
Summary of the method: (§2)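 Selectivity index is IC50 in the normal cells divided by IC50 in the cancer line. Normal cells: V79 and L929 in DMEM, PBMC in RPMI with phytohaemagglutinin. Cancer lines in RPMI with 10% FBS, seeded at 0.1 × 10^6 (HL-60) or 0.7 × 10^5 cells/well (solid tumors). Absorbance 550 nm; nonlinear regression.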

HL-60 [10] = assay: Selectivity index, ratio of IC50 for NQO1-deficient chinese hamster V79 cells to IC50 for NQO1-deficient human HL60 cells; type: functional; summary of the method: as §2
L929 [11] = assay: Selectivity index, ratio of IC50 for NQO1-deficient mouse L929 cells to IC50 for NQO1-deficient human HL60 cells; type: functional; summary of the method: as §2
HCT-116 [12] = assay: Selectivity index, ratio of IC50 for NQO1-deficient human PBMC to IC50 for human HCT116 cells expressing NQO1
Summary of the method: as §2, with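 “line. All IC50s come from 72 h MTT assays.” for “line.”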

HCT-116 [13] = assay: Selectivity index, ratio of IC50 for NQO1-deficient chinese hamster V79 cells to IC50 for human HCT116 cells expressing NQO1
Summary of the method: as §2, with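 “line. All IC50s come from 72 h MTT assays.” for “line.”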

HCT-116 [14] = assay: Selectivity index, ratio of IC50 for NQO1-deficient mouse L929 cells to IC50 for human HCT116 cells expressing NQO1
Summary of the method: as §2, with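 “line. All IC50s come from 72 h MTT assays.” for “line.”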

SF-295 [15] = assay: Selectivity index, ratio of IC50 for NQO1-deficient human PBMC to IC50 for human SF295 cells overexpressing NQO1; summary of the method: as §2
SF-295 [16] = assay: Selectivity index, ratio of IC50 for NQO1-deficient chinese hamster V79 cells to IC50 for human SF295 cells overexpressing NQO1; summary of the method: as §2
L929 [17] = assay: Selectivity index, ratio of IC50 for NQO1-deficient mouse L929 cells to IC50 for human SF295 cells overexpressing NQO1; summary of the method: as §2
PC-3 [18] = assay: Induction of apoptosis in human PC3 cells assessed as externalization of phosphatidylserine on cell surface by measuring early apoptotic cells at 5 uM after 6 hrs by Annexin-V/FITC/PI staining by flow cytometry (reference value: 0.93 +/- 0.05%); type: functional
PC-3 [19] = assay: Induction of apoptosis in human PC3 cells assessed as externalization of phosphatidylserine on cell surface by measuring early apoptotic cells at 5 uM pretreated with NAC measured after 6 hrs by Annexin-V/FITC/PI staining by flow cytometry (reference value: 0.93 +/- 0.05%); type: functional
PC-3 [20] = assay: Induction of apoptosis in human PC3 cells assessed as externalization of phosphatidylserine on cell surface by measuring late apoptotic cells at 5 uM pretreated with NAC measured after 6 hrs by Annexin-V/FITC/PI staining by flow cytometry (reference value: 0%); type: functional
PC-3 [21] = assay: Induction of apoptosis in human PC3 cells assessed as externalization of phosphatidylserine on cell surface by measuring early apoptotic cells at 5 uM cotreated with NQO1 inhibitor dicoumarol measured after 6 hrs by Annexin-V/FITC/PI staining by flow cytometry (reference value: 0.93 +/- 0.05%); type: functional; set-up: scale not given: the % may be the effect or the level left
PC-3 [22] = assay: Induction of apoptosis in human PC3 cells assessed as externalization of phosphatidylserine on cell surface by measuring late apoptotic cells at 5 uM cotreated with NQO1 inhibitor dicoumarol measured after 6 hrs by Annexin-V/FITC/PI staining by flow cytometry (reference value: 0%); type: functional; set-up: scale not given: the % may be the effect or the level left
PC-3 [23] = assay: Selectivity index, ratio of IC50 for NQO1-deficient human PBMC to IC50 for human PC3 cells overexpressing NQO1; summary of the method: as §2
V79 [24] = assay: Selectivity index, ratio of IC50 for NQO1-deficient chinese hamster V79 cells to IC50 for human PC3 cells overexpressing NQO1; summary of the method: as §2
L929 [25] = assay: Selectivity index, ratio of IC50 for NQO1-deficient mouse L929 cells to IC50 for human PC3 cells overexpressing NQO1; summary of the method: as §2
[26] = Selectivity index, ratio of IC50 for NQO1-deficient human PBMC to IC50 for human MDA-MB-435 cells overexpressing NQO1; summary of the method: as §2
V79 [27] = assay: Selectivity index, ratio of IC50 for NQO1-deficient chinese hamster V79 cells to IC50 for human MDA-MB-435 cells overexpressing NQO1; summary of the method: as §2
L929 [28] = assay: Selectivity index, ratio of IC50 for NQO1-deficient mouse L929 cells to IC50 for human MDA-MB-435 cells overexpressing NQO1; summary of the method: as §2
OVCAR-8 [29] = assay: Selectivity index, ratio of IC50 for NQO1-deficient human PBMC to IC50 for human OVCAR8 cells overexpressing NQO1
Summary of the method: as §2, with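 “line. All IC50s come from 72 h MTT assays.” for “line.”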

OVCAR-8 [30] = assay: Selectivity index, ratio of IC50 for NQO1-deficient chinese hamster V79 cells to IC50 for human OVCAR8 cells overexpressing NQO1
Summary of the method: as §2, with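 “line. All IC50s come from 72 h MTT assays.” for “line.”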

L929 [31] = assay: Selectivity index, ratio of IC50 for NQO1-deficient mouse L929 cells to IC50 for human OVCAR8 cells overexpressing NQO1; summary of the method: as §2
PC-3 [32] = assay: Induction of apoptosis in human PC3 cells assessed as externalization of phosphatidylserine on cell surface by measuring late apoptotic cells at 5 uM after 6 hrs by Annexin-V/FITC/PI staining by flow cytometry (reference value: 0%); type: functional

Compound	IC50 [1]	IC50 [2]	IC50 [3]	IC50 [4]	IC50 [5]	IC50 [6]	IC50 [7]	IC50 [8]	IC50 (Mus musculus)	Ratio IC50 (HL-60 [9])	Ratio IC50 (HL-60 [10])	Ratio IC50 (L929 [11])	Ratio IC50 (HCT-116 [12])	Ratio IC50 (HCT-116 [13])	Ratio IC50 (HCT-116 [14])	Ratio IC50 (SF-295 [15])	Ratio IC50 (SF-295 [16])	Ratio IC50 (L929 [17])	Activity (PC-3 [18])	Ratio IC50 (PC-3 [23])	also measured
O=C1C=C(NCc2cn(C[Se]c3ccccc3)nn2)C(=O)c2ccccc21	1.13 µM	1.72 µM	2.08 µM	0.97 µM	3.09 µM	1.89 µM	4.75 µM	3.99 µM	3.83 µM	4.2	3.5	3.3	2.7	2.3	2.2	4.8	4.1	3.9	–	–	–
CC1(C)OC2=C(C(=O)C(=O)c3ccccc32)C1n1cc(C[Se]c2ccccc2)nn1 (centres undefined)	1.29 µM	–	2.43 µM	1.31 µM	1.06 µM	2.26 µM	1.76 µM	2.65 µM	2.3 µM	–	–	–	–	–	–	–	–	–	15.07%	–	Activity (PC-3 [19]): 1.12%; Activity (PC-3 [20]): 0%; Activity (PC-3 [21]): 1.26%; Activity (PC-3 [22]): 0%
O=C1C(=O)c2ccccc2C2=C1CC(Cn1cc(C[Se]c3ccccc3)nn1)O2 (centres undefined)	0.13 µM	–	0.24 µM	0.22 µM	0.29 µM	0.07 µM	1.31 µM	0.44 µM	0.62 µM	10	3.3	4.7	–	–	–	5.9	2	2.8	–	5.4	Ratio IC50 (V79 [24]): 1.8; Ratio IC50 (L929 [25]): 2.5; Ratio IC50 [26]: 4.5; Ratio IC50 (V79 [27]): 1.5; Ratio IC50 (L929 [28]): 2.1; Ratio IC50 (OVCAR-8 [29]): 18.7; Ratio IC50 (OVCAR-8 [30]): 6.2; Ratio IC50 (L929 [31]): 8.8
O=c1oc2ccccc2c(O)c1Cc1c(O)c2ccccc2oc1=O [DICUMAROL]	–	–	–	–	–	–	–	–	–	–	–	–	–	–	–	–	–	–	0.95%	–	Activity (PC-3 [32]): 0%
C#Cc1cccc(NC2C3=C(OC2(C)C)c2ccccc2C(=O)C3=O)c1 (centres undefined)	0.26 µM	1.48 µM	1.86 µM	2.59 µM	2.04 µM	2.53 µM	2.8 µM	2.16 µM	2.5 µM	10.7	8.3	9.6	1.89	1.45	1.68	–	–	–	–	1.5	Ratio IC50 (V79 [24]): 1.1; Ratio IC50 (L929 [25]): 1.3
